Measurements of several laboratories.
Protocols differ between the studies behind these lines.

Cc1nc2ccc(OCc3ccc(C(F)(F)F)cc3)cc2[nH]1 — MRT(0-inf) (male BALB/c mouse, plasma; oral, 10 mg/kg): 4.04 h
COC1=CC(c2ccc[nH]2)=N/C1=C\c1[nH]c(Cc2ccc(OC(F)(F)F)cc2)cc1Cc1ccc(OC(F)(F)F)cc1 — MRT(0-t) (male CD-1 mouse, liver; oral, 40 mg/kg, single dose): 22.2 h
C[C@@H]1COCCN1c1cc(=O)n2c(n1)N(Cc1cncc(Cl)c1)[C@H](C(F)(F)F)CC2 — MRT(0-t) (C57BL/6 mouse, plasma; intraperitoneal, 10 mg/kg, single dose): 0.45 h
CCOC(=O)c1c(NC(=O)CNC(C)C)sc2c1CCCCC2 — MRT(0-inf) (male mouse, plasma; intraperitoneal, 5 mg/kg, single dose): 1.79 h
OCc1nc2ccc(NCc3ccc(C(F)(F)F)cc3)cc2[nH]1 — MRT(0-inf) (male BALB/c mouse, plasma; intravenous, 1 mg/kg): 1.1 h
O=C1CCC(N2Cc3cc(C4CCN(Cc5ccccc5)CC4)ccc3C2=O)C(=O)N1 (stereo not shown) — MRT(0-inf) (male CD-1 mouse, plasma; intravenous, 1 mg/kg): 3.34 h
COC1=CC(c2ccc[nH]2)=N/C1=C\c1cc(Cc2ccc(OC(F)(F)F)cc2)c(C)[nH]1.Cl — MRT(0-t) (male CD-1 mouse, plasma; oral, 40 mg/kg, single dose): 34.4 h
Cc1ccc(CCC(=O)Nc2nnc(S(N)(=O)=O)s2)cc1 — MRT (male BALB/c mouse, plasma; oral, 20 mg/kg): 3.74 h
CC[C@H](C)[C@H](NC(=O)[C@H](CCC(=O)O)NC(=O)[C@H](CCC(=O)O)NC(=O)[C@@H]1CCCN1C(=O)[C@H](CO)NC(=O)[C@H](C)NC(=O)[C@H](CC(=O)O)NC(=O)[C@H](CCC(=O)O)NC(=O)[C@H](CCC(=O)O)NC(=O)[C@@H]1CCCN1C(=O)[C@H](CCCCNC(=O)COCCOCCNC(=O)COCCOCCNC(=O)CC[C@H](NC(=O)CCCCCCCCCCCCCCCCC(=O)O)C(=O)O)NC(=O)[C@H](C)NC(=O)[C@@H]1CCCN1C(=O)[C@H](C)NC(=O)CC(C)C)C(=O)N[C@@H](CCC(N)=O)C(=O)N[C@@H](CCCNC(=N)N)C(=O)N[C@@H](Cc1ccc(O)cc1)C(=O)N[C@@H](Cc1ccc(O)cc1)C(=O)N[C@H](C(=O)N[C@@H](CO)C(=O)N[C@@H](CC(C)C)C(=O)N[C@@H](CCCNC(=N)N)C(=O)N[C@@H](Cc1c[nH]cn1)C(=O)N[C@@H](Cc1ccc(O)cc1)C(=O)N[C@@H](Cc1ccc(O)cc1)C(=O)N[C@@H](CC(N)=O)C(=O)N[C@@H](Cc1c[nH]c2ccccc12)C(=O)N[C@@H](CC(C)C)C(=O)N[C@H](C(=O)N[C@@H](CCCNC(=N)N)C(=O)N[C@@H](CCC(N)=O)C(=O)N[C@@H](CCCNC(=N)N)C(=O)N[C@@H](Cc1ccc(O)cc1)C(N)=O)[C@@H](C)O)C(C)C — MRT (male NMRI mouse, plasma; subcutaneous, 30 nmol/kg, single dose): 18 h
CCOC(=O)C1=C(CN2CCC[C@@H]2C(=O)Nc2ccc(B(O)O)cc2)NC(c2nccs2)=N[C@H]1c1ccc(F)cc1Br — MRT(0-inf) (CD-1 mouse, plasma; oral, 10 mg/kg): 1 h
